Experimental data from PubChem BioAssay AID624268 (The Scripps Research Institute Molecular Screening Center, 2012).
Hit rate of the full screen: of about 360,000 compounds, about 1,500 (0.42%) were called active. This is one part of a sample in which actives are shown more often than they occur. A number with no mark means an inactive call.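 How the source made its calls: active means inhibition above a per-plate cutoff of the control wells' mean inhibition plus 3 SD (cut at about 5.5% in these data); inactive means the rest.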

System: methionyl-tRNA synthetase (Trypanosoma brucei brucei)
Test: T. brucei MetRS inhibitors, primary screen, biochemical, luminescence (AID 624268);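 further: 0% = DMSO wells median and 100% = median of wells with control inhibitor compound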
Settings: purified T. brucei MetRS, ATP depletion, Kinase-Glo luminescence; at 11.9 µM; active compounds read high
Summary of the method: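 technique = Kinase-Glo luminescence, ATP depletion format | system = purified MetRS (methionyl-tRNA synthetase) enzyme from Trypanosoma brucei | timing = 15 min preincubation, 2 h reaction, all 25 °C | evaluation = percent inhibition versus plate control medians | dosing = single dose, 11.9 µM final nominal, 0.9% final DMSO | also added = substrates ATP, L-methionine and bulk Escherichia coli tRNA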

Compound | inhibition
Cc1ccc(-c2cc(=O)[nH]c(NCc3ccccc3)n2)cc1 | 0.58%
Cc1cc(=O)n2nc(N3CCC(C(=O)Nc4c(F)c(F)c(F)c(F)c4F)CC3)sc2n1 | -0.7%
O=C(Cc1ccc(S(=O)(=O)N2CCOCC2)s1)NCCOc1ccccc1F | -0.22%
COc1ccc(C2CC(c3ccc(Cl)cc3Cl)Nc3nc(N)nn32)cc1OC (stereo unspecified) | 9.33% (active)
CCC(C)[C@H](NC(=O)N1c2ccccc2NC(=O)[C@@H]1C(C)C)C(=O)N[C@@H](Cc1ccccc1)C(=O)O (stereo partly specified) | -1.81%
O=C(CC(O)(C(F)(F)F)C(F)(F)F)Nc1ccc(Cl)c(Cl)c1 | 1.83%
COc1ccc(CNC(=O)C(C)NCc2ccccc2Cl)cc1 (stereo unspecified) | -0.92%
COc1cc(/C=N\NC(=O)c2nonc2N)c(OC)cc1Br | -0.27%
CCN(CC)CCNC(=O)c1ccc(NC(=O)c2c(F)cccc2Cl)cc1 | -0.39%
CSc1ncccc1C(=O)NCC(c1ccco1)N1CCCCC1 (stereo unspecified) | 0.26%
CC(=O)Nc1ccc(NC(=O)[C@@H](NC(=O)c2cccc(C)c2)C(C)C)cc1 | -0.8%
Cn1ccsc1=NC(=O)c1cc(S(=O)(=O)N2CCOCC2)ccc1Cl | 0%
CCOc1ccc(NC(=O)CSc2nc3c(c(=O)n2-c2ccccc2OC)SCC3)cc1 | -0.23%
CC(C)NC(=O)c1ccc(Sc2ccccc2)c([N+](=O)[O-])c1 | -1.54%
O=C(Nc1cccc([N+](=O)[O-])c1)N1CCc2ccccc2C1 | 7.11% (active)
O=S(=O)(c1ccccc1)N1CCC(c2ccccc2)CC1 | 0.06%
COc1ccccc1-n1c(SCC(=O)Nc2ccc(Cl)cc2)nc(O)c(Cc2ccccc2)c1=O | 55.1% (active)
CCCCN(C)Cc1c(C)[nH]c2ccc(Cl)cc2c1=O | 47% (active)
COC(=O)[C@@]12C[C@@H](CC(=O)N3CCC(c4ccccc4)CC3)C(=O)N(Cc3ccccc3)C1=CCC(C)(C)C2 | -0.7%
Cc1oc(CC(C)C)c(CN2CCCC2)c1C(=O)O | -0.29%
CCCc1nnc(NC(=O)CCC(=O)NC2CC2)s1 | 0.11%
NC(=O)CC[C@@H]1NC(=O)[C@@H]2CCCN2C(=O)c2cc([N+](=O)[O-])cc(F)c2NCCC[C@@H](C(N)=O)NC1=O | -0.23%
CCCCN1C[C@H](c2ccc(Br)cc2)[C@@H](CC(=O)Nc2ccc(Br)cc2)C1=O | 38.6% (active)

Compound | inhibition
C[C@H]1CN([C@@H](C)CO)C(=O)c2cc(-c3ccccc3F)cnc2O[C@H]1CN(C)C(=O)C1CCOCC1 | -1.85%
COC(=O)[C@H](CCSC)NC(=O)Nc1ccc(OC)cc1 | -0.05%
O=[N+]([O-])c1ccc(N2CCN(c3ccc(O)cc3)CC2)c(Cl)c1 | 7.21% (active)
O=C(CSc1nc2ccccc2[nH]1)N/N=C/C=C\c1ccccc1[N+](=O)[O-] | 9.68% (active)
CC(Oc1ccccc1F)C(=O)NN (stereo unspecified) | -0.07%
O=C(Cc1ccc(S(=O)(=O)N2CCOCC2)s1)Nc1ccc(Br)c(C(F)(F)F)c1 | 9.17% (active)
O=C(CSc1nnc(-c2c[nH]c3ccccc23)n1-c1ccc(F)cc1)NCc1ccco1 | 3.05%
CCc1ccc(N(CC(=O)Nc2sc3c(c2C(=O)OC)CCCC3)S(C)(=O)=O)cc1 | 0.46%
O=C(c1ccc(NS(=O)(=O)c2ccc3[nH]c(=O)[nH]c3c2)cc1)N1CCCCC1 | -0.5%
Cc1ccc(CC2CC(=O)N(c3ccc4c(c3)OCCO4)C2=O)cc1 (stereo unspecified) | -0.24%
O=S(=O)(NCCc1ccc(Cl)cc1)c1cccs1 | 0.22%
CCOC(=O)c1cccc(NC(=O)CCc2c(C)nc3ncnn3c2C)c1 | -0.04%
CC(C)NC(=O)CSc1ccccc1C(=O)NCc1ccc2c(c1)OCO2 | -0.69%
C=CCC(Nc1ccccc1)c1cccc(OC)c1OC (stereo unspecified) | 0.2%
O=C(NCCN1CCOCC1)c1ccccc1N1C(=O)[C@@H]2Cc3c([nH]c4ccccc34)C(c3cccc(Cl)c3)N2C1=O (stereo partly specified) | 11.4% (active)
COc1cc(C2C(C#N)=C(C)NC3=C2C(=O)CC(C)(C)C3)ccc1O (stereo unspecified) | -1.19%
O=C(NNC(=O)c1ccc(Cl)cc1Cl)c1cccs1 | -0.62%
CCc1cccc(CC)c1NC(=O)COc1ccccc1C(=O)c1cc(C#N)c(=O)n(C2CCCCC2)c1 | 0.13%
COc1ccc(NC2CCCN(C(=O)c3ccncc3)C2)cc1 (stereo unspecified) | -0.58%
Cc1ccc(C2CC(c3cccc(Br)c3)n3nc(N)nc3N2)cc1 (stereo unspecified) | -0.23%
CCSc1nsc(NC(=O)Nc2cccc(C(C)=O)c2)n1 | -0.36%
O=c1c(-c2ccc(Cl)cc2)[n+]([O-])c2ccccc2n1OCc1nc2ccccc2[nH]1 | -0.49%
Cc1ccc(-c2nc(COC(=O)c3c(C)noc3C)cs2)cc1 | -0.6%
